The values that follow come from ChEMBL document CHEMBL3632541, “Synthesis, antileishmanial activity and cytotoxicity of 2,3-diaryl- and 2,3,8-trisubstituted imidazo[1,2-a]pyrazines” (Eur J Med Chem, 2015).

The nature of series [1]: Cytotoxicity against BALB/c mouse peritoneal macrophages assessed as cell viability after 48 hrs by trypan blue dye exclusion method. To be noted: Peritoneal macrophage cell. The format is cell-based.
The nature of series [2]: Therapeutic index, ratio of IC50 for BALB/c mouse peritoneal macrophages to IC50 for promastigote form of Leishmania major (MHOM/IL/81/BNI). To be noted: read-out: Ratio IC50.
Series [3] concerns Leishmania major. Put plainly: Antileishmanial activity against promastigote form of Leishmania major MHOM/IL/81/BNI after 96 hrs by spectrofluorimetric micromethod. The format is functional, organism-based.
Series [4] in a line: Cytotoxicity against BALB/c mouse 3T3 clone A31 cells after 48 hrs by SRB assay method. The series is classed as cell-based. To be noted: A31, 48 h. The procedure, abridged: (§1)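 Cells plated in growth medium and allowed to attach 24 h (37 °C, 5% CO₂). Time-zero plate fixed with TCA. Serial 4-fold dilutions added for 48 h. Cells fixed with cold TCA, stained with 0.2% SRB, dye solubilized in 10 mM Tris pH 10.5, absorbance read at 510 nm. GI50 is 50% absorbance reduction versus solvent controls, by linear regression. K562 counted by Coulter counter instead. 5-FU reference.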

Series [5] can be described thus: Cytotoxicity against human M14 cells assessed as growth inhibition after 48 hrs by SRB assay method. The series is classed as cell-based. The procedure, abridged:
as §1
(The SRB assay estimates cell density from bound dye.)

A short description of series [6]: Cytotoxicity against human DU145 cells assessed as growth inhibition after 48 hrs by SRB assay method. The format is cell-based, DU-145. The gist of the method:
as §1

Series [7] can be described thus: Cytotoxicity against human H460 cells assessed as growth inhibition after 48 hrs by SRB assay method. The series is classed as cell-based, NCI-H460. The procedure, abridged:
as §1

Series [8] is described as follows: Cytotoxicity against human HT-29 cells assessed as growth inhibition after 48 hrs by SRB assay method. The series is classed as cell-based. The procedure, abridged:
as §1

Series [9] can be described thus: Therapeutic index, ratio of IC50 for BALB/c mouse 3T3 clone A31 cells to IC50 for promastigote form of Leishmania major (MHOM/IL/81/BNI). The series is classed as cell-based. The settings on record: read-out: Ratio IC50.
The nature of series [10]: Inhibition of native porcine brain CK1 delta/epsilon using RRKHAAIGpSAYSITA as substrate and [gamma-33P]ATP after 30 mins by scintillation counting. The arrangement: species or system Sus scrofa. The gist of the method:
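Native porcine brain CK1δ/ε, in threefold-diluted buffer A (25 mM Mops pH 7.2, 15 mM MgCl₂, 5 mM EGTA, 1 mM DTT, phosphatase inhibitors). 25 μM CKS peptide substrate, 15 μM [γ-³³P]ATP, 30 min at 30 °C. Stopped on P81 paper, washed in 1% phosphoric acid, counted by scintillation. Blank subtracted; activity as % of the no-inhibitor value; DMSO controls.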

Series [11] can be described thus: Cytotoxicity against human MCF7 cells assessed as growth inhibition after 48 hrs by SRB assay method. The series is classed as cell-based. The procedure, abridged:
as §1

Series [12] can be described thus: Inhibition of Leishmania major CK1.2 using RRKHAAIGpSAYSITA as substrate and [gamma-33P]ATP after 30 mins by scintillation counting. The procedure, abridged: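 Recombinant His-tagged L. major CK1.2 from E. coli, purified on cobalt beads. Assayed as for the porcine enzyme: CKS peptide substrate, 15 μM [γ-³³P]ATP, 30 min at 30 °C, P81 capture and scintillation counting. Activity as % of the no-inhibitor value.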

A short description of series [13]: Cytotoxicity against human HuTu 80 cells assessed as growth inhibition after 48 hrs by SRB assay method. The series is classed as cell-based, HuTu80. The gist of the method:
as §1

Series [14] can be described thus: Cytotoxicity against human K562 cells assessed as growth inhibition after 48 hrs by Coulter counter cell counting.
The nature of series [15]: Therapeutic index, ratio of IC50 for BALB/c mouse peritoneal macrophages to IC50 for amastigote form of Leishmania major (MHOM/IL/81/BNI) in BALB/c mouse peritoneal macrophages. To be noted: read-out: Ratio IC50.
In series [16] the test system is Leishmania major. Put plainly: Antileishmanial activity against amastigote form of Leishmania major MHOM/IL/81/BNI amastigote in Balb/c mouse peritoneal macrophages after 4 days by May-Grunwald-Giemsa staining-based microscopic analysis. The format is functional, organism-based. The settings on record: 96 h. The gist of the method: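 Peritoneal macrophages from Balb/c mice, 1.5 10⁵ cell/mL in RPMI 1640 + 15% FBS, left 24 h on glass slides (37 °C, 5% CO₂), then infected 24 h with stationary-phase promastigotes (1.5 × 10⁶/mL). Washed cultures exposed to 100, 10, 1 and 0.1 µM for 4 days. Fixed with methanol, Giemsa-stained. Amastigotes counted in 100 macrophages per duplicate well; IC50 from amastigotes/macrophage. Done twice.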

≈ marks a conversion by molar mass, not a printed value.

By IC50 is commonly meant the concentration at which inhibition is half-maximal. By GI50 is commonly meant the concentration giving 50% growth inhibition. For `Fc1ccc(-c2nc3c(NCCN4CCOCC4)nccn3c2-c2ccncc2)cc1`, the IC50 in series [1] was determined as 40.3 µM; with Leishmania major [3], 16.5 µM; in series [4], 47.8 µM; in series [10], 2.7 µM; in series [12] it was 0.62 µM. Also, the selectivity ratio in series [2] was found to be 2.4; in series [9], 2.9. Besides, the GI50 at 48 h in [5] stood at 36 µg/mL (≈ 86 µM); in [6] it was 39 µg/mL (≈ 93.2 µM); in series [7], 20 µg/mL (≈ 47.8 µM); in series [8], 27 µg/mL (≈ 64.5 µM); in series [11], 19 µg/mL (≈ 45.4 µM); in series [13], 28 µg/mL (≈ 66.9 µM). For the same compound, in series [14], the GI50 at 48 h was found to be 21 µg/mL (≈ 50.2 µM).
With `Clc1cccc(-c2c(-c3ccccc3)nc3cnccn23)c1`, the IC50 turned out to be 51.5 µM in series [1] and 14.5 µM in the series on Leishmania major [3]. Also, in series [2], the selectivity ratio is 3.5.
In the case of `N=C(N)c1ccc(OCCCCCOc2ccc(C(=N)N)cc2)cc1` [PENTAMIDINE], the values for the IC50 (in series [1]; with Leishmania major [3]; with Leishmania major [16]) were 153 µM, 4.6 µM and 3 µM, respectively. For the same compound, the selectivity ratio in series [2] is 33.2; in series [15], 50.9.
In the case of `O=c1[nH]cc(F)c(=O)[nH]1` [FLUOROURACIL], the GI50 at 48 h was determined as 0.7 µg/mL (≈ 5.38 µM) in [5]; 1 µg/mL (≈ 7.69 µM) in series [6]; 0.3 µg/mL (≈ 2.31 µM) in series [7]; 0.4 µg/mL (≈ 3.08 µM) in [8]; 0.3 µg/mL (≈ 2.31 µM) in [11]; 0.4 µg/mL (≈ 3.08 µM) in series [13]. Moreover, the GI50 at 48 h in series [14] worked out at 0.9 µg/mL (≈ 6.92 µM).
`Ic1c(-c2ccccc2)nc2c(NCCN3CCOCC3)nccn12`: the IC50 in [1] is 31.4 µM; with Leishmania major [3] it was 10.6 µM; in [4], 236 µM; in series [10], greater than 10 µM; in [12], greater than 10 µM. Further, the selectivity ratio in [2] came out at 3; in series [9] it was 22.3. For the same compound, the GI50 at 48 h in series [5] is 179 µg/mL (≈ 398 µM); in series [6], 47 µg/mL (≈ 105 µM); in [7], 121 µg/mL (≈ 269 µM); in series [8] it was 22 µg/mL (≈ 49 µM); in series [11], 29 µg/mL (≈ 64.5 µM); in series [13] it was 33 µg/mL (≈ 73.4 µM). Also, the GI50 at 48 h in series [14] was found to be 18 µg/mL (≈ 40.1 µM).
Turning to `CCOC(=O)c1ccc(-c2c(-c3ccccc3)nc3cnccn23)cc1`, the IC50 in series [1] is 49.8 µM; in the series with Leishmania major [3] it was 17.5 µM; in [12] it was greater than 10 µM. Besides, the selectivity ratio in series [2] was 2.9.
In the case of `O=[N+]([O-])c1ccc(-c2c(-c3ccccc3)nc3cnccn23)cc1`, the 50% inhibitory concentration (IC50) in series [1] was 114 µM; in the series on Leishmania major [3], 27.6 µM; in series [12], greater than 10 µM. Also, in series [2], the selectivity ratio came out at 4.2.
As for `CN(C)c1nccn2c(I)c(-c3ccccc3)nc12`, the IC50 in series [1] was 29.2 µM; with Leishmania major [3], 6.8 µM; in series [4], 35.7 µM; in series [10], greater than 10 µM; in [12] it was greater than 10 µM. Besides, the selectivity ratio in series [2] was 4.3; in series [9] it was 5.3. For the same compound, the GI50 at 48 h in series [5] was greater than 125 µg/mL; in series [6] it was 39 µg/mL (≈ 107 µM); in series [7], 47 µg/mL (≈ 129 µM); in [8], 38 µg/mL (≈ 104 µM); in series [11], 3 µg/mL (≈ 8.24 µM); in series [13], 44 µg/mL (≈ 121 µM). In addition, in series [14], the GI50 at 48 h turned out to be 16 µg/mL (≈ 43.9 µM).
For the compound `CN(C)CCNc1nccn2c(-c3ccncc3)c(-c3ccccc3)nc12`, the IC50 in [1] is 64.9 µM; in the series with Leishmania major [3] it was 68.8 µM; in series [4], 86.5 µM; in [10] it was 1.6 µM; in [12] it was 0.51 µM. In addition, the selectivity ratio in series [2] came to 0.9; in series [9] it was 1.3. Also, the GI50 at 48 h in series [5] came out at 27 µg/mL (≈ 75.3 µM); in series [6], 47 µg/mL (≈ 131 µM); in series [7], 40 µg/mL (≈ 112 µM); in [8], 6 µg/mL (≈ 16.7 µM); in series [11], 6 µg/mL (≈ 16.7 µM); in series [13], 32 µg/mL (≈ 89.3 µM). Moreover, the GI50 at 48 h in [14] amounted to 15 µg/mL (≈ 41.8 µM).
